{"data": "Results collected from several papers", "target": "Cytoplasmic tyrosine-protein kinase BMX (BMX, Homo sapiens, UniProt P51813)", "observed": "enzyme activity", "action": "inhibitor", "One construct used (P51813 1-675)": "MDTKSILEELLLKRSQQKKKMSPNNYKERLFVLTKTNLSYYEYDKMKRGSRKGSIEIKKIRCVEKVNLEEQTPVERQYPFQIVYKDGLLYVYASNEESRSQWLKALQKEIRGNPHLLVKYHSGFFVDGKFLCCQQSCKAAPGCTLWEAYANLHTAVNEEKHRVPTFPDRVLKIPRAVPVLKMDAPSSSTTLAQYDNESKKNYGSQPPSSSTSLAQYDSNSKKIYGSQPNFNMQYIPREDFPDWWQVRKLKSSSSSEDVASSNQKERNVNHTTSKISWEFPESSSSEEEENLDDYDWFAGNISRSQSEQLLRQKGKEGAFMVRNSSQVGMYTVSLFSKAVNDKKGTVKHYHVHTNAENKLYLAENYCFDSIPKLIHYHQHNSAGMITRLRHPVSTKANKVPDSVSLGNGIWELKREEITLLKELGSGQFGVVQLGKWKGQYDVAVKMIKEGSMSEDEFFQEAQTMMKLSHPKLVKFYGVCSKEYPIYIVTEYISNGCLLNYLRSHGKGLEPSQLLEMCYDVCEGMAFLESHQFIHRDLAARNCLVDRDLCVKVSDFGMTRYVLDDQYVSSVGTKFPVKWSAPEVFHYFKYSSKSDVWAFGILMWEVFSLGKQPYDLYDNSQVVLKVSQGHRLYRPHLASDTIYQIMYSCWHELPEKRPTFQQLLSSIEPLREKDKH", "note": "Protocols differ between the studies behind these lines."}
{"Compound": "CCN(CC)CCNC(=O)c1c(C)[nH]c(/C=C2\\C(=O)Nc3ccc(Cl)cc32)c1C", "tested at": "0.5 µM", "remaining activity": "99.3%"}
{"Compound": "CCN(CC)c1ccc(C2=NNC(=O)CC2C)cc1[N+](=O)[O-] (stereo not drawn)", "tested at": "10 µM", "remaining activity": "96%"}
{"Compound": "O=C(O)c1ccc2c3c1cccc3c(=O)n1c3ccccc3nc21", "tested at": "0.5 µM", "remaining activity": "96.4%"}
{"Compound": "Cc1cnc(NC2CCOCC2)nc1-n1cnc(C(=O)NC(CN)c2cc(F)cc(Cl)c2)c1 (stereo not drawn)", "method": "radiometric", "tested at": "1 µM", "remaining activity": "117%"}
{"Compound": "CC(C)(C)c1nc(-c2cccc(NS(=O)(=O)c3c(F)cccc3F)c2F)c(-c2ccnc(N)n2)s1", "method": "radiometric", "tested at": "1 µM", "remaining activity": "75%"}
{"Compound": "Nc1ncnc2occ(-c3ccc(NC(=O)Nc4cc(C(F)(F)F)ccc4F)cc3)c12", "tested at": "20 µM", "remaining activity": "0.5%"}
{"Compound": "COc1cc(Cl)c(C(=O)N[C@@H](CN[C@H]2CC[C@@H](N)CC2)Cc2ccc(C#N)cc2)cc1-c1ccc(CN[C@H](C)c2ccc(C)cc2)o1", "tested at": "1 µM", "remaining activity": "72%"}
{"Compound": "Cc1sc(C(=O)NC2COC2)cc1-n1cc(NC(=O)Nc2c(F)cccc2Cl)cn1", "tested at": "10 µM", "remaining activity": "92.9%"}
{"Compound": "CC(C)(O)[C@H]1CC[C@H](Nc2ccc3ncc(-c4cccc(C(F)(F)F)c4)n3n2)CC1", "tested at": "1 µM", "remaining activity": "71.5%"}
{"Compound": "CCCOc1ccc(OC)c(F)c1C(=O)c1ccc(C(=O)N[C@@H]2CNC[C@H]2NC(=O)c2ccc3[nH]ncc3c2)cc1", "tested at": "10 µM", "remaining activity": "87%"}
{"Compound": "Cc1ccc(C(=O)Nc2ccc(CN3CCN(C)CC3)c(C(F)(F)F)c2)cc1C#Cc1cnc2cccnn12", "tested at": "23.5 nM", "remaining activity": "47%"}
{"Compound": "COc1cc2ncc(-c3ccccc3)nc2cc1OC", "tested at": "0.5 µM", "remaining activity": "92.2%"}
{"Compound": "O=C(Nc1cnn(-c2csc(C(=O)NC3COC3)c2)c1)Nc1c(F)cccc1Cl", "tested at": "5 µM", "remaining activity": "96.8%"}
{"Compound": "COc1ccc(C(=O)Nc2sc3c(c2C(N)=O)CCCC3)cc1OC", "tested at": "0.5 µM", "remaining activity": "89.8%"}
{"Compound": "CC(C)(C)c1nc2c(s1)c1nc(N)ncc1c1ccc(NS(=O)(=O)c3c(F)cccc3F)c(F)c12", "method": "radiometric", "tested at": "1 µM", "remaining activity": "87%"}
